Bioassay records (PubChem BioAssay)
In the library only some 2.9% were active in any assay of this set; here they are far more common.
VIM-2 inhibitor: VIM-2 metallo-beta-lactamase inhibitors, primary screen, biochemical, epi-absorbance readout, Pseudomonas aeruginosa enzyme. purified VIM-2, nitrocefin hydrolysis, epi-absorbance fluorescence. inhibition, % at 5.6 µM. 290,000 compounds, 0.89% hits. AID 1527, 2009;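 active = inhibition above the mean of all tested compounds plus 3 SD, cutoff set per screening run, cut at about 7.5% in these data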;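 also: red hydrolysis product quenches plate fluorescence so inhibitors raise well fluorescence; 0% = enzyme with DMSO and 100% = DMSO without enzyme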
PolyA inh: polyadenylation inhibitors in yeast reporter cells, primary screen, luminescence, S. cerevisiae | S. cerevisiae SKY197-pL101 polyadenylation reporter, beta-gal luminescence; efflux-impaired pdr1/pdr3 knockout yeast; score 100 = 6 SD above DMSO | AID 1875, 2009 | activity score, % at 12 µM | 300,000 compounds, 0.02% hits;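 active = lowest replicate activity score at least 50, where 100 means six control SD above control mean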;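 also: yeast exposed to compound for 9 h at 30 °C; higher score means more reporter readthrough which indicates perturbed polyadenylation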
Mot1-301 SUMO: yeast Mot1-301 growth rescue at high temperature, primary screen, SUMOylation pathway inhibitor project, S. cerevisiae, ATP luminescence, 38.5C; AID 2716, 2010; S. cerevisiae Mot1-301 growth rescue; percent above DMSO median, 100 means doubled; 320,000 compounds, 1% hits; growth rescue, % at 18.8 µM;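 active = every valid replicate shows activation above 250% relative to neutral control wells; inactive = the rest, any valid replicate at or below 250%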;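 also: OY570 slx delta 5 strain wells were the positive control but not used for scaling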
IMP-1 inh: IMP-1 metallo-beta-lactamase inhibitors, primary screen, biochemical, epi-absorbance readout, Pseudomonas aeruginosa enzyme. metallo-beta-lactamase IMP-1 (Pseudomonas aeruginosa). purified IMP-1, nitrocefin hydrolysis, epi-absorbance fluorescence. inhibition, % at 5.6 µM. 290,000 compounds, 0.45% hits. AID 1556, 2009;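 active = inhibition above the mean plus 3 SD of all compounds in the same screening run, cut at about 4.5% in these data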;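 also: 0% = IMP-1 with DMSO and 100% = DMSO wells lacking enzyme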
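system = purified recombinant IMP-1 beta-lactamase | amount = 0.2 nM IMP-1, as dispensed | medium = HEPES buffer pH 7.1 with ZnSO4 and Brij 35 | times = 25 °C, 15 min preincubation, 25 min reaction | detection = plate fluorescence quenching by hydrolysis product, ex 480/em 530 nm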
NLRP3 yeast inh: NALP3 inflammasome inhibitors in reconstituted yeast, primary screen, luminescence, uHTS; Yeast reconstituted NLRP3/ASC/caspase-1, beta-gal luminescence, 24 h; inhibition, % at 10 µM; 330,000 compounds, 0.39% hits;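 active = inhibition of 50% or more; inactive = inhibition below 50%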;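 also: plate controls were induced DMSO wells for no effect and uninduced yeast grown without galactose for full effect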
NALP1 yeast inh: NALP1 inflammasome inhibitors in reconstituted yeast, colorimetric, S. cerevisiae, triplicate retest | 280,000 compounds, 0.61% hits | S. cerevisiae NALP1/ASC/caspase-1 growth, X-gal OD620, 72 h | inhibition, % at 10 µM; in the data active = inhibition mostly above about 24%, no sharp cut-off; inactive = mostly below about 32%
VIM-2 inh confirm: P. aeruginosa VIM-2 enzyme inhibition – biochemical, epi-absorbance, HTS, confirmation; shares compounds with IMP-1 inh; inhibition, % at 5.6 µM; purified VIM-2 enzyme, nitrocefin absorbance; 200 compounds, 73% hits; in the data active = inhibition above about 8%;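 also: 0% = enzyme with vehicle and 100% = no enzyme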
TEM-1 counter: Serine beta-lactamase TEM-1 inhibition, biochemical epi-absorbance counter-screen for IMP-1/VIM-2 inhibitor program; shares compounds with IMP-1 inh; TEM-1 beta-lactamase, nitrocefin absorbance inhibition; inhibition, % at 5.6 µM; 200 compounds, 50% hits; AID 2184, 2009; in the data active = inhibition above about 0.66%
Target sequence (P62593 whole entry, looked up): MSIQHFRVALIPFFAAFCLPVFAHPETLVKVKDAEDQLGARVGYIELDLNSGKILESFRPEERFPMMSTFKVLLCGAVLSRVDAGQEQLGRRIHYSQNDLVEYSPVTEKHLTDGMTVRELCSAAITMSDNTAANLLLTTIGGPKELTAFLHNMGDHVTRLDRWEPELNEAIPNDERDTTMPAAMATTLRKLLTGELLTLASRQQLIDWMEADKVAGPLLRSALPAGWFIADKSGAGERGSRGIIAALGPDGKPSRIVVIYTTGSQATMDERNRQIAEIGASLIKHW
IMP-1 inh conf: IMP-1 metallo-beta-lactamase inhibitors, confirmation, biochemical, epi-absorbance, hits shared with VIM-2 screen. shares compounds with IMP-1 inh. purified IMP-1 enzyme, absorbance substrate hydrolysis. inhibition, % at 5.6 µM. 200 compounds, 60% hits; in the data active = inhibition above about 4.9%;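 also: 0% = enzyme with vehicle and 100% = vehicle without enzyme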
The depositor's hits bear a star; nt = no result given.

SMILES | VIM-2 inhibitor | PolyA inh | Mot1-301 SUMO | IMP-1 inh | NLRP3 yeast inh | NALP1 yeast inh | VIM-2 inh confirm | TEM-1 counter | IMP-1 inh conf
O=C(O)C(c1ccccc1)N1C(=O)/C(=C\c2ccc(-c3ccc(Br)cc3)o2)SC1=S (stereo unspecified) | 2.9 | 4.2 | nt | -1.7 | 1.3 | 9.1 | nt | nt | nt
O=C(CSc1nc2nc(-c3cccs3)cc(C(F)(F)F)c2c(=O)[nH]1)C(F)(F)F | 21.6* | 1.8 | -1.5 | 4.9* | 3.8 | 7.4 | 26.4* | -2.8 | 2.8
CC(NC(=O)c1cccs1)C(S)c1ccccc1 (stereo unspecified) | 41.1* | -5.1 | 5.4 | 21.5* | nt | 1.7 | 46.6* | -5.8 | 48.5*
CC1CCN(C(=O)CSc2nnc(CNC(=O)COc3ccc(Cl)cc3)o2)CC1 | 7.2 | -8.6 | -20.1 | 35.3* | 6.7 | 3.8 | 1.2 | -0.7 | -0.5
CCOC(=O)c1ccc(-n2c(C)ccc2C)cc1 | -1.9 | -2.2 | 31.8 | -3.4 | 3.0 | 14.7 | nt | nt | nt
Cn1c2ccccc2c2cc(C(=O)NNS(=O)(=O)c3ccc(F)cc3)sc21 | 7.1 | 21.3 | 24.1 | 5.0* | -10.3 | 36.0 | -0.7 | -5.6 | -2.2
Cc1ccc2[nH]cc(/C=C/c3cc[n+](C)cc3)c2c1 | 15.0* | -13.3 | 384.0 | 5.7* | 25.5 | 12.3 | 14.7* | 5.1* | 5.9*
Nc1nc(SCCO)[nH]c(=O)c1NC(=O)c1ccco1 | nt | nt | -17.5 | nt | 17.8 | nt | nt | nt | nt
COc1ccc(/C=C2\SC(=O)NC2=S)cc1OC | 11.9* | -26.9 | 139.1 | 6.8* | 20.5 | -0.1 | 3.4 | -8.9 | -4.7
CC1(C)NC(=O)N(CN2C(=O)NC(C)(C)C2=O)C1=O | -1.9 | 18.4 | -5.4 | -2.4 | 11.6 | -11.7 | nt | nt | nt
Cc1cc2c(cc1S(=O)(=O)N1CCOCC1)NC(=O)CO2 | 2.6 | -3.0 | 9.4 | -1.1 | -1.5 | 17.7 | nt | nt | nt
CN1C(=O)/C(=C\c2ccc(N(C)C)cc2)OC1=S | 8.0* | -16.2 | -16.4 | 9.5* | 30.3 | 12.4 | 8.3* | 18.1* | 6.1*
CC(C(=O)Nc1ccc(F)c(F)c1F)N(C)CCOc1ccccc1 (stereo unspecified) | -2.7 | -11.1 | 30.1 | -2.9 | 14.5 | -4.8 | nt | nt | nt
COc1ccc(/C=C(/NC(=O)c2ccc(C)cc2)C(=O)N2CCCC2)cc1OC | -1.2 | 14.4 | -5.6 | -2.5 | 20.6 | 10.0 | nt | nt | nt
CCOC(=O)N1CCN(C(=O)c2cn(C)c3ccc(S(=O)(=O)N4CCOCC4)cc3c2=O)CC1 | -0.1 | 3.0 | -4.7 | -0.1 | 5.2 | 22.2 | nt | nt | nt
CN(C)c1ccc(/C=C/C(=O)c2cc(Cl)ccc2O)cc1 | 15.0* | -9.8 | 5.7 | 19.8* | nt | 17.1 | 24.3* | 34.5* | 22.3*
CCN(c1ccc(NC(=O)CSCc2c(C)noc2C)cc1)C(C)C | nt | nt | 0.3 | nt | 11.7 | nt | nt | nt | nt
O=C(N1CCN(c2ccccc2)CC1)C12CC3CC(CC(C3)C1)C2 | -1.0 | -3.1 | 16.1 | 0.3 | 14.6 | 22.3 | nt | nt | nt
COc1ccc(NC(=O)NS(=O)(=O)c2ccc(C)cc2)cn1 | 16.1* | 3.6 | -10.3 | 11.9* | nt | 18.9 | -0.2 | -2.0 | -2.6
CN(/N=C/c1ccc(N(C)C)cc1)C1=NS(=O)(=O)c2ccccc21 | 51.5* | 25.6 | 127.1 | 24.2* | 6.6 | 6.2 | 29.1* | 14.3* | 23.7*
O=C(CSc1nc(=O)n(CCN2CCOCC2)c2c1CCCC2)Nc1cccc([N+](=O)[O-])c1 | nt | -11.3 | -3.3 | nt | 22.3 | nt | nt | nt | nt
CCc1cc(=O)oc2cc(C)c(CN3CCCC3)c(O)c12 | 15.5* | -0.4 | -27.7 | 20.1* | 2.2 | 0.9 | 17.6* | -0.8 | 8.8*
COc1ccc(C(C)=O)cc1CN1C(=O)NC(c2ccccc2)(c2ccccc2)C1=O | -3.7 | -4.6 | -3.3 | -4.6 | 18.6 | 5.9 | nt | nt | nt
CCOc1ccc(-c2cc(C(=O)NCCCn3ccnc3)c3cc(Br)ccc3n2)cc1 | 17.1* | 13.2 | 26.2 | 32.7* | 18.3 | 7.1 | 20.6* | -2.0 | 41.4*
COc1ccc(C(=O)c2c(-c3ccc(OC)cc3)oc3ccc(-c4cc(OC)c(OC)c(OC)c4)cc23)cc1 | nt | -17.1 | 95.9 | nt | 3.8 | nt | nt | nt | nt
SMILES | VIM-2 inhibitor | PolyA inh | Mot1-301 SUMO | IMP-1 inh | NLRP3 yeast inh | NALP1 yeast inh | VIM-2 inh confirm | TEM-1 counter | IMP-1 inh conf
O=C(NCc1ccccn1)Nc1ccccc1F | 2.2 | -3.2 | -22.3 | -2.0 | 8.3 | 30.5 | nt | nt | nt
CCc1cc(=O)oc2cc(C)c(CN3CCCCC3)c(O)c12 | 13.4* | 20.7 | -14.0 | 18.5* | nt | -14.3 | 4.4 | -4.8 | -0.6
O=C(COC(=O)c1cc([N+](=O)[O-])ccc1Cl)NCCc1ccccc1 | nt | nt | -7.0 | nt | 14.0 | nt | nt | nt | nt
COc1ccc(NC(=S)N2CCN(c3ccccn3)CC2)cc1OC | -1.6 | -3.7 | 3.5 | -4.0 | 6.9 | 8.9 | nt | nt | nt
COc1ccc(-c2cc(=O)oc3c(C)c(OCC(=O)NCCCn4ccnc4)ccc23)cc1 | 19.3* | 0.2 | -4.0 | 38.0* | 1.2 | 8.0 | 25.8* | -4.3 | 31.8*
CC[n+]1ccc(/C=C/c2c[nH]c3ccccc23)cc1 | 8.2* | 10.7 | -2.8 | 5.6* | 25.8 | 16.6 | 8.1* | 2.7* | 3.8
FC(F)(F)Oc1ccc(Nc2nc(N3CCOCC3)nc(N3CCOCC3)n2)cc1 | 0.1 | -10.3 | -11.4 | -1.1 | 31.2 | 10.9 | nt | nt | nt
N#CC1=C(N)S[C@H](C(=O)C23CC4CC(CC(C4)C2)C3)[C@H]1c1ccncc1 | 21.6* | -15.2 | -7.3 | 54.9* | -0.3 | 3.2 | -0.4 | -4.8 | 5.8*
CC(C)n1cc(/C=N/Nc2ccc(Cl)c(C(=O)O)c2)c2ccccc21 | 10.2* | -9.1 | 11.2 | 34.6* | 3.9 | 2.8 | 8.0* | -3.9 | 27.6*
CC(C)(C)c1ccc(-c2c(C(=O)O)c(C(=O)O)c3n2CSC3)cc1 | 20.2* | -2.9 | 30.2 | 20.4* | 6.7 | -3.7 | 17.3* | -4.8 | 12.4*
COc1ccc(N2CCN(C(=O)CCC(=O)N3CC(C)Oc4ccc(C)cc43)CC2)cc1 (stereo unspecified) | -1.0 | 2.3 | 11.5 | -0.6 | 14.4 | -7.5 | nt | nt | nt
Cc1ccc(NC(=O)CNC(=O)c2cccs2)c(O)c1 | nt | -13.0 | -3.9 | nt | 12.1 | nt | nt | nt | nt
